Source: PubChem
KCNK3 block = human KCNK3 channel inhibition, primary screen. 0.84% of 340,000 active. CHO-KCNK3 thallium flux, FluxOR fluorescence; active compounds read low. B-score at 10 µM. O14649. AID 602410;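 active means B-score under library mean minus 4 SD, starting fluorescence ratio at most library mean plus 5 SD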;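 further: more negative B-score means stronger inhibition of thallium flux through KCNK3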
KCNQ1 pot = potentiators or activators of human KCNQ1 potassium channel; P51787; CHO-K1 KCNQ1, thallium flux FluxOR fluorescence; active compounds read high; B-score at 10 µM; 0.35% of 310,000 active; AID 2648;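 active means fluorescence ratio B-score, a plate-corrected score, at least three library SD, with initial intensity B-score within 5 SD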
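Doses: Single concentration per compound, DMSO matched to controls | Test system: KCNQ1-transfected CHO-K1 cells | Timing: 90 min dye loading and 20 min compound exposure, both at room temperature | Measured by: Kinetic FluxOR thallium fluorescence, 10-s 1-Hz baseline, 110-s post-stimulus read | Medium: Assay buffer with matched DMSO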
KCNK9 inh = inhibitors of human KCNK9 two-pore domain potassium channel | HEK293 KCNK9, FluxOR thallium flux fluorescence; active compounds read low | 1.2% of 310,000 active | B-score at 10 µM | Q9NPC2 | AID 488922;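 active means ratio B-score over 3 SD below the library mean, with starting fluorescence within 5 SD of its mean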;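 further: negative B-score means less thallium flux so channel inhibition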
hERG rescue = shields human hERG channel from block by proarrhythmic agents; 0.51% of 310,000 active; activation (rescue from dofetilide block), less the hit threshold, % at 10 µM; Q12809; CHO-hERG, FluxOR thallium flux, dofetilide IC70 present;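 active means activation above the mean of controls blocked by dofetilide plus 5 SD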;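 further: thallium influx through hERG after potassium depolarization seen as dye fluorescence rise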
Kir21 block = Kir2.1 (mouse) channel inhibition | B-score at 10 µM | HEK293-Kir2.1, FluxOR thallium flux fluorescence; active compounds read low | 0.85% of 310,000 active | P35561;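 active means fluorescence ratio B-score at or below minus 3 SD of library scores, with starting-brightness B-score within 2 SD, cut at about -4.2 in these data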;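 further: channel flux triggered by added potassium and thallium sulfate stimulus; B-score of peak minus minimum fluorescence over baseline after thallium stimulus; more negative B-score means stronger Kir2.1 block with less thallium influx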
Target sequence (P35561 whole entry, looked up): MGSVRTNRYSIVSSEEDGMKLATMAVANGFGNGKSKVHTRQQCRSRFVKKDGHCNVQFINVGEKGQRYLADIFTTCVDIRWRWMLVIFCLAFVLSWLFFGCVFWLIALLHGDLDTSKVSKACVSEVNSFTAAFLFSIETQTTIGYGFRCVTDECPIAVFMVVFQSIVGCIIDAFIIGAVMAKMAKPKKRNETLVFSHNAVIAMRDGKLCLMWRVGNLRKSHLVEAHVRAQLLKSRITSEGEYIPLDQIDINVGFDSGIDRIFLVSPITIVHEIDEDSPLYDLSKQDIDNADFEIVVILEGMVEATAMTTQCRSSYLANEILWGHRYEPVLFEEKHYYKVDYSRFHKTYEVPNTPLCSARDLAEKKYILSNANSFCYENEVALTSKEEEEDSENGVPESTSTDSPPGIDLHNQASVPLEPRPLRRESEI
KCNQ1 block = inhibitors of human KCNQ1 potassium channel | CHO-K1 KCNQ1, FluxOR thallium flux fluorescence; active compounds read high | B-score at 10 µM | 1.3% of 310,000 active | AID 2642;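 active means compounds whose thallium flux B-score, printed positive for inhibition, exceeds three library SD while starting fluorescence stays within three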;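 further: channel opened by potassium depolarization with thallium stimulus after 20 min compound exposure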
Each line names hits and unclear results; the compound was inactive in the other large screens; ! = not active in a repeat. An excerpt weighted towards active compounds, which were near 3.7% of everything screened.

C/C(=N\NC(=O)c1cc2ccccc2cc1O)c1cc2ccccc2o1	KCNQ1 pot 138, hERG rescue 55
O=C(C[C@H]1C[C@H](C(=O)N2CCCCC2)[C@@]2(CCc3ccccc3)c3[nH]c4ccc(Cl)cc4c3CCN2C1=O)NCCC1=CCCCC1	none (no result: KCNQ1 pot, KCNK9 inh, hERG rescue, Kir21 block, KCNQ1 block)
COc1cccc(C(=O)Nc2cc(Cl)c(O)c(Cl)c2)c1	none
COc1cccc(-c2cc(N)nn2C(=O)Nc2ccc(Cl)cc2)c1	none
COc1ccc2nc(N(CCN(C)C)C(=O)c3ccc4ccccc4c3)sc2c1	none
CC1(C)CC(=O)C=C(c2cccc3c2oc2ccccc23)C1	KCNQ1 block 6
COc1cccc(Oc2nc(N)ncc2[N+](=O)[O-])c1	none
COc1ccccc1OCCNc1cc(N2CCCCC2)ccc1[N+](=O)[O-]	KCNK9 inh -6.82, KCNQ1 block 6
C/C(=N\NC(=O)c1cc2ccccc2cc1O)c1ccccn1	KCNQ1 pot 7
CN(Cc1ccccc1)C(=O)CCC1CCN(S(C)(=O)=O)CC1	none
O=C1c2cc([N+](=O)[O-])ccc2-c2cc(Br)c(N=C(NO)C(F)(F)F)cc21	KCNK3 block -9.47 (no result: KCNQ1 pot, KCNK9 inh, hERG rescue, Kir21 block, KCNQ1 block)
Cc1cccc(C(=O)NC(=S)NNC(=O)COc2ccc(Cl)cc2)c1	KCNQ1 pot 59
CCC1=C(OC(=O)N(CC)CC)N2C(=O)OC(=NCC3CC3)[C@]2(Cc2ccccc2)[C@H]2C1=CC[C@H]1C(=O)N(CC(=O)OC)C(=O)[C@H]12	KCNK9 inh -6.77 (no result: KCNK3 block)
CCCCn1c(N)c(N(CCOC)C(=O)C2CCN(c3ncnc4sc(C)c(C)c34)CC2)c(=O)[nH]c1=O	none
COc1cc(/C=N/Nc2ccccc2C(F)(F)F)ccc1O	KCNK9 inh -6.85
COc1ccc(C)cc1NC(=O)CSc1nc2ccccc2nc1N1CCCC1	none
S=c1[nH]cnc2sc(-c3ccccc3)cc12	KCNQ1 pot 132, hERG rescue 18.6
O=c1c(Cc2ccc(F)cc2)c(O)ccn1CCCN1CCOCC1	none
Cc1ccc(OCC(=O)Nc2ccc3c(c2)C(=O)NC3=O)c(C)c1	none
Cc1ccc(CCC(=O)Nc2ccc(C)c(C)c2)o1	none
Cc1ccc(C)c(OCC(=O)OCC(=O)Nc2c(C)nn(-c3ccccc3)c2C)c1	none
O=C(COc1ccc(-c2ccccc2)cc1)N/N=C/c1cc(O)ccc1Br	KCNQ1 block 11
CCOC(=O)C(=Cc1ccc2c(c1)OCO2)c1ccccc1	KCNK3 block -9.8 (no result: KCNQ1 pot, KCNK9 inh, hERG rescue, Kir21 block, KCNQ1 block)
C=CCc1ccccc1OCC(O)CN1CCN(Cc2ccc3c(c2)OCO3)CC1 (centres undefined)	Kir21 block -4.6!
COc1cc2c(cc1OC)C(c1ccccc1[N+](=O)[O-])N(C(C)=O)CC2 (centres undefined)	none
Cc1nccn1CCN(C)Cc1cn(Cc2ccccc2)nc1-c1ccc2c(c1)OCO2	Kir21 block -5.5
Cn1c(SCc2cccc([N+](=O)[O-])c2)nc2ccccc2c1=O	none (no result: KCNQ1 pot, KCNK9 inh, hERG rescue, Kir21 block, KCNQ1 block)
Cc1ccc(S(=O)(=O)N(C)c2ccc(OC(=O)COc3ccccc3)cc2)cc1	none (no result: KCNQ1 pot, KCNK9 inh, hERG rescue, Kir21 block, KCNQ1 block)
Nc1nc(Nc2ccc(Cl)cc2)nc2ccccc12	Kir21 block -14
CC(C)CCn1c(=S)[nH]c2ncccc2c1=O	KCNQ1 pot 10, hERG rescue 9.9
Cn1nc(-c2ccccc2)c(CSc2ccccc2)c1Cl	KCNK9 inh -7.34
O=C(Nc1ccccc1Cl)C1C2CCC3C(CCC21)C3(Cl)Cl (centres undefined)	none
Cn1c(SCc2ccc(F)cc2Cl)nc2ccccc2c1=O	KCNK3 block -8.9 (no result: KCNQ1 pot, KCNK9 inh, hERG rescue, Kir21 block, KCNQ1 block)
NC(=O)C1CC(=O)N(CCc2ccc(F)cc2)C1 (centres undefined)	none
c1ccc(-c2noc(CN3CCN(C(c4ccccc4)c4ccccc4)CC3)n2)cc1	KCNK9 inh -7.2
Cc1ccc(C(=O)NC(=S)N2CCN(c3ccccc3F)CC2)cc1	none
O=C(/C=C/c1cn(CC(O)CN2CCOCC2)c2ccccc12)c1cccs1 (centres undefined)	KCNQ1 block 6 (no result: KCNK3 block)
CN(C)CCCN(C(=O)c1cc2cc([N+](=O)[O-])ccc2s1)c1nc2cc3c(cc2s1)OCCO3	KCNQ1 block 6
CCC(C)NC(=O)CCc1c(C)nc2c(c(C)nn2-c2ccccc2)c1C (centres undefined)	none
CCN(CC)c1ccc(/C=C/c2ccc3ccc(OC)cc3[n+]2CC)cc1	KCNK3 block -13, KCNK9 inh -7.1, Kir21 block -16
O=C(NCCN1CCOCC1)c1cccc(S(=O)(=O)N2CCCC2)c1	none
Cc1cccc(OCC(=O)N(Cc2ccccc2)c2c(N)n(Cc3ccccc3)c(=O)[nH]c2=O)c1	none (no result: KCNQ1 pot, KCNK9 inh, hERG rescue, Kir21 block, KCNQ1 block)
Clc1cccc(C2Nc3cccc4cccc(c34)N2)c1Cl	KCNQ1 block 10
COc1ccc(-n2c(-c3ccc(Cl)cc3)c[n+]3c2CCc2ccccc2-3)cc1	KCNQ1 block 11
COc1ccc(C(=O)NC(=S)N2CCC(C)CC2)cc1Br	KCNQ1 pot 27, hERG rescue 15
COc1cc2c(cc1NC(=O)CSc1ccccn1)oc1ccccc12	KCNK9 inh -7.27
CCN1CCCC(OC(=O)c2cc(-c3ccccc3Cl)nc3ccccc23)C1 (centres undefined)	KCNK9 inh -6.66
CC(NC(=O)c1ccncc1)C(C)(C)C (centres undefined)	KCNQ1 pot 41
O=C(O)c1cc(Cl)c2ccccc2c1O	KCNQ1 block 6
COc1ccc(CC(=O)Nc2ccc(C)c(S(=O)(=O)N3CCCCCC3)c2)cc1	none (no result: KCNQ1 pot, KCNK9 inh, hERG rescue, Kir21 block, KCNQ1 block)
COc1c(Cl)cc(Cl)cc1CNc1ccc(S(N)(=O)=O)cc1	none
COc1ccc(CCNCC(O)COc2cccc(Br)c2)cc1 (centres undefined)	Kir21 block -8.7
FC(F)(F)c1cccc(NC(=S)NC2CCCC2)c1	none
CC(C)NCC(O)COc1cccc2[nH]ccc12 (centres undefined)	none (no result: KCNQ1 pot, KCNK9 inh, hERG rescue, Kir21 block, KCNQ1 block)
C/C(=N\NC(=O)CNc1cccc(Cl)c1C)C1CC1	none
COc1ccccc1CCNC(=O)Nc1cccc([N+](=O)[O-])c1	KCNQ1 block 6
O=C(Nc1cccc(C(F)(F)F)c1)c1csc(-c2ccncc2)n1	none
O=C(Nc1nc2c(F)cc(F)cc2s1)C1CC(=O)N(Cc2ccco2)C1 (centres undefined)	none
COc1ccc(NC(=O)c2cccs2)cc1NC(=O)c1ccco1	none
C#CCOCCOCCOCCNc1nc(N2CCN(C(=O)C([C@@H](C)CC)n3cc(C(N)Cc4ccc(O)cc4)nn3)CC2)nc(N2CCN(C(=O)[C@H](CCC(=O)O)n3cc(C(N)CC(C)C)nn3)CC2)n1 (some centres undefined)	KCNQ1 pot 24
